Test results published in ChEMBL document CHEMBL1909578, “New diarylureas and diarylamides containing 1,3,4-triarylpyrazole scaffold: Synthesis, antiproliferative evaluation against melanoma cell lines, ERK kinase inhibition, and molecular docking studies” (Eur J Med Chem, 2011).

Experiments:
[1] = system: SK-MEL-2; assay: Antiproliferative activity against human SK-MEL-2 cells after 48 hrs by SRB assay; format: functional, cell-based; details: SK-MEL-2, 48 h
In short: (§1)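 NCI melanoma panel grown in RPMI 1640 with 5% FBS and 2 mM glutamine. Seeded at 5000–40,000 cells/well, then 24 h before dosing, with time-zero plates fixed. Five concentrations (10-fold or 1/2-log dilutions from DMSO stock) for 48 h. Cells TCA-fixed, stained with 0.4% SRB, read at 515 nm. IC50 is 50% reduction in net protein increase, from (Ti−Tz)/(C−Tz).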

[2] = Antiproliferative activity against human A375P cells after 48 hrs by MTT assay; format: functional, cell-based
In short: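 A375P cells grown in DMEM with 10% FBS and 1% penicillin/streptomycin at 37 °C, 5% CO2. Cells detached with 0.05% trypsin-0.02% EDTA, seeded at 5×10^3 cells/well, and left 24 h. Then exposed for 48 h to 12-point 3-fold serial dilutions. Viability read by MTT reduction, absorbance at 590 nm. IC50 derived from the concentration-response curve.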

[3] = system: SK-MEL-5; assay: Antiproliferative activity against human SK-MEL-5 cells after 48 hrs by SRB assay; format: functional, cell-based; details: SK-MEL-5, 48 h; in short: as §1
[4] = system: LOX IMVI; assay: Antiproliferative activity against human LOXIMVI cells after 48 hrs by SRB assay; format: functional, cell-based; in short: as §1
[5] = system: MDA-MB-435; assay: Antiproliferative activity against human MDA-MB-435 cells after 48 hrs by SRB assay; format: functional, cell-based; details: MDA-MB-435, 48 h; in short: as §1
[6] = system: SK-MEL-28; assay: Antiproliferative activity against human SK-MEL-28 cells after 48 hrs by SRB assay; format: functional, cell-based; details: SK-MEL-28, 48 h; in short: as §1
[7] = system: UACC-62; assay: Antiproliferative activity against human UACC62 cells after 48 hrs by SRB assay; format: functional, cell-based; details: UACC-62, 48 h; in short: as §1
[8] = system: UACC-257; assay: Antiproliferative activity against human UACC257 cells after 48 hrs by SRB assay; format: functional, cell-based; details: UACC-257, 48 h; in short: as §1
[9] = system: M14; assay: Antiproliferative activity against human M14 cells after 48 hrs by SRB assay; format: functional, cell-based; details: M14, 48 h; in short: as §1
[10] = target: Mitogen-activated protein kinase; ERK1/ERK2 (Homo sapiens) (UniProt P27361+P28482); assay: Inhibition of ERK1/2 phosphorylation in human A375P cells after 24 hrs by immunoblotting; format: cell-based
In short: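 A375P melanoma cells treated with 1, 3 and 10 μM compound for 24 h. Lysed in RIPA buffer, sonicated, centrifuged, and protein quantified by DC assay. Lysates run on SDS-PAGE and immunoblotted for phospho-ERK1/2, with β-actin as loading reference.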

Chain of Mitogen-activated protein kinase; ERK1/ERK2 (Homo sapiens) (P27361 whole entry, looked up): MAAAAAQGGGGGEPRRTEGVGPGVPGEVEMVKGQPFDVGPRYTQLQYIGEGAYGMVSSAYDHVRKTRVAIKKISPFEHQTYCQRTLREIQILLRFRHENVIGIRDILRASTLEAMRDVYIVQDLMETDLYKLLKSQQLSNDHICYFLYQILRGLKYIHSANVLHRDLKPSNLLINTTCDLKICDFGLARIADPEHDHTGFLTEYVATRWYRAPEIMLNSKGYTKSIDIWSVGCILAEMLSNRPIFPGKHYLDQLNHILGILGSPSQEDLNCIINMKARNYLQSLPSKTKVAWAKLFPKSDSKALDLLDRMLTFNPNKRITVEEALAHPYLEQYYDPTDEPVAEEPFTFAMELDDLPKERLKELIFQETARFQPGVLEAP
Chain of Mitogen-activated protein kinase; ERK1/ERK2 (Homo sapiens) (P28482 whole entry, looked up): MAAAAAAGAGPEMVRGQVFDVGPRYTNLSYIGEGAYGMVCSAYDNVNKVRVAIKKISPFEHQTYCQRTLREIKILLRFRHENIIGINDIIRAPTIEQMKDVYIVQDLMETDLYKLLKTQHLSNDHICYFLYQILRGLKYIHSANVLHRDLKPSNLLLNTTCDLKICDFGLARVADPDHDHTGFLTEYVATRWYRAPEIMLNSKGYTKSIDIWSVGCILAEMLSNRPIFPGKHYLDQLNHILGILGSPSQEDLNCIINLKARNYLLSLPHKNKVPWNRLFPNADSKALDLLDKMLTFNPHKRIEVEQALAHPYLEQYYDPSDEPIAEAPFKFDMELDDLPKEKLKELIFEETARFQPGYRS

Row | Compound | IC50 [1] | IC50 [3] | IC50 [5] | IC50 [6] | inhibition [10] | IC50 [2] | IC50 [4] | IC50 [7] | IC50 [8] | IC50 [9]
1 | COc1cc(-c2nn(-c3ccc(NC(=O)c4ccc(Cl)c(Cl)c4)cc3)cc2-c2ccncc2)ccc1Cl | 5740 nM | 1650 nM | 7130 nM | 40300 nM |  | 13000 nM | 2760 nM | 6340 nM | > 100000 nM | 22400 nM
2 | COc1cc(-c2nn(-c3ccc(NC(=O)c4cc(C(F)(F)F)cc(C(F)(F)F)c4)cc3)cc2-c2ccncc2)ccc1Cl |  |  |  |  |  | > 20000 nM |  |  |  | 
3 | COc1cc(-c2nn(-c3ccc(NC(=O)c4cc(Cl)cc(Cl)c4)cc3)cc2-c2ccncc2)ccc1Cl | > 100000 nM | 12000 nM | > 100000 nM | > 100000 nM |  | > 20000 nM | 3090 nM | 4580 nM | > 100000 nM | 7390 nM
4 | O=C(Nc1ccc(-n2cc(-c3ccncc3)c(-c3ccc(Cl)c(O)c3)n2)cc1)Nc1ccc(Cl)c(Cl)c1 |  |  |  |  |  | 13500 nM |  |  |  | 
5 | O=C(Nc1ccc(-n2cc(-c3ccncc3)c(-c3ccc(Cl)c(O)c3)n2)cc1)c1cc(C(F)(F)F)cc(C(F)(F)F)c1 | 6600 nM | 1550 nM | 4110 nM | 4880 nM |  | > 20000 nM | 2540 nM | 14400 nM | 8940 nM | 6340 nM
6 | O=C(Nc1ccc(-n2cc(-c3ccncc3)c(-c3ccc(Cl)c(O)c3)n2)cc1)c1ccc(Cl)c(Cl)c1 | 4050 nM | 1150 nM | 2730 nM | 2940 nM | Dose-dependent effect | 6700 nM | 1450 nM | 3220 nM | 4740 nM | 2350 nM
7 | O=C(Nc1ccc(-n2cc(-c3ccncc3)c(-c3ccc(Cl)c(O)c3)n2)cc1)Nc1cccc(Cl)c1Cl |  |  |  |  |  | 16800 nM |  |  |  | 
8 | O=C(Nc1ccc(-n2cc(-c3ccncc3)c(-c3ccc(Cl)c(O)c3)n2)cc1)c1cc(Cl)cc(Cl)c1 | 6910 nM | 1400 nM | 3780 nM | 2750 nM |  | 6800 nM | 1190 nM | 2730 nM | 5700 nM | 1510 nM
9 | COc1cc(-c2nn(-c3ccc(NC(=O)Nc4cccc(Cl)c4Cl)cc3)cc2-c2ccncc2)ccc1Cl |  |  |  |  |  | > 20000 nM |  |  |  | 
10 | CNC(=O)c1cc(Oc2ccc(NC(=O)Nc3ccc(Cl)c(C(F)(F)F)c3)cc2)ccn1 [SORAFENIB] |  |  |  |  |  | 11500 nM |  |  |  | 

More lines, in order of falling IC50 [1], values ahead:

Row | IC50 [1] | IC50 [3] | IC50 [5] | IC50 [6] | inhibition [10] | Compound | IC50 [2] | IC50 [4] | IC50 [7] | IC50 [8] | IC50 [9]
11 | 3440 nM | 2840 nM | 2870 nM | 3940 nM |  | COc1cc(-c2nn(-c3ccc(NC(=O)Nc4ccc(Cl)c(Cl)c4)cc3)cc2-c2ccncc2)ccc1Cl | > 20000 nM | 1980 nM | 3350 nM | 3170 nM | 2560 nM
12 | 3150 nM | 1590 nM | 2520 nM | 2800 nM |  | COc1cc(-c2nn(-c3ccc(NC(=O)c4ccc(Cl)c(C(F)(F)F)c4)cc3)cc2-c2ccncc2)ccc1Cl | 9800 nM | 1560 nM | 2180 nM | 5830 nM | 1920 nM
13 | 1800 nM | 1670 nM | 1770 nM | 2010 nM |  | O=C(Nc1ccc(-n2cc(-c3ccncc3)c(-c3ccc(Cl)c(O)c3)n2)cc1)Nc1cc(C(F)(F)F)cc(C(F)(F)F)c1 | > 20000 nM | 1630 nM | 2230 nM | 2010 nM | 1760 nM
14 | 1700 nM | 1530 nM | 1880 nM | 1930 nM |  | COc1cc(-c2nn(-c3ccc(NC(=O)Nc4cc(C(F)(F)F)cc(C(F)(F)F)c4)cc3)cc2-c2ccncc2)ccc1Cl | 11800 nM | 1630 nM | 1550 nM | 2300 nM | 1990 nM
15 | 1700 nM | 1530 nM | 1320 nM | 1630 nM |  | O=C(Nc1ccc(-n2cc(-c3ccncc3)c(-c3ccc(Cl)c(O)c3)n2)cc1)Nc1ccc(Cl)c(C(F)(F)F)c1 | 14900 nM | 1440 nM | 1700 nM | 1510 nM | 1430 nM
16 | 1630 nM | 1570 nM | 1600 nM | 1880 nM |  | COc1cc(-c2nn(-c3ccc(NC(=O)Nc4ccc(Cl)c(C(F)(F)F)c4)cc3)cc2-c2ccncc2)ccc1Cl | 14000 nM | 1430 nM | 1770 nM | 1640 nM | 1740 nM
17 | 1580 nM | 1070 nM | 1200 nM | 1080 nM |  | O=C(Nc1ccc(-n2cc(-c3ccncc3)c(-c3ccc(Cl)c(O)c3)n2)cc1)c1ccc(Cl)c(C(F)(F)F)c1 | 6800 nM | 360 nM | 2030 nM | 2550 nM | 840 nM
